Published values of several laboratories.
Protocols differ between the studies behind these lines.
Read-out: enzyme activity
Action: inhibitor
KIT T670I: Mast/stem cell growth factor receptor Kit (KIT, Homo sapiens, UniProt P10721, T670I)
KIT: Mast/stem cell growth factor receptor Kit (KIT, Homo sapiens, UniProt P10721)
KIT D816V: Mast/stem cell growth factor receptor Kit (KIT, Homo sapiens, UniProt P10721, D816V)

CNC(=O)c1cc2c(Oc3ccc(NC(=O)C4(C(=O)Nc5ccc(F)cc5)CC4)cc3)ccnc2cc1OC  inhibition (Mast/stem cell growth factor receptor Kit (KIT, Homo sapiens, UniProt P10721, V560G); radiometric; 1 µM): 92%
COc1cc2ncnc(Nc3ccc(Oc4ccccc4)cc3C)c2cc1OC  inhibition (KIT T670I; 1 µM): -9%
CN(C)C1CCN(CC#Cc2nn(C3CCCC3)c3nc(NCc4ccccc4)ncc23)C1 (stereo not shown)  inhibition (KIT; FRET; 10 µM): 11%
COc1cc2nccc(Oc3ccc(NC(=O)c4c5n(n(-c6ccc(F)cc6)c4=O)CCCC5)cc3)c2cc1OC  inhibition (KIT; 0.1 µM): -1%
C=CC(=O)Nc1cc(Nc2nccc(Nc3cc(Cl)c(F)cc3C(C)(C)O)n2)c(OC)cc1N1CC[C@@H](N(C)C)C1  inhibition (KIT; 1 µM): 2%
O=C(CSc1nc2nccnc2c(=O)n1CCc1ccccc1)Nc1nccs1  inhibition (KIT D816V; 10 µM): 6%
CC/C(=N\NC(=O)NCc1cccc(O)c1)c1ccc(O)c(C)c1O  inhibition (KIT D816V; 0.1 µM): 1.4%
CS(=O)(=O)Nc1cccc(-c2csc(NC(=O)CSc3nc4nccnc4c(=O)n3CCc3ccccc3)n2)c1  inhibition (KIT D816V; 10 µM): -1%
COc1cc2ncnc(Nc3ccc(Oc4ccccc4)c(C)c3C)c2cc1OC  inhibition (KIT T670I; 1 µM): -7%
COc1cc(-c2cc(-c3ccc(N4CCNCC4)cc3)cnc2N)cc(OC)c1OC  inhibition (KIT T670I; 0.1 µM): 3%
